In brackets after ≈: the same amount, converted by molar mass. Activity calls are given as the source filed them. The calls are words filed in the database; no cut-off is given here.
Assays:
[1] = tested on: P388; assay: Growth inhibition of mouse P388 cells after 48 hrs by Z1 Beckman/Coulter particle counter analysis; type: functional; conditions: P388, 48 h, read-out: ED50 (the source's name)
Procedure, shortened: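 Mouse P388 leukemia cells were incubated 24 h in 10% horse serum/Fisher medium, then exposed 48 h to serial compound dilutions. ED50 was calculated from cell counts on a Coulter Z1 particle counter.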

[2] = tested on: BXPC-3; assay: Growth inhibition of human BxPC3 cells after 48 hrs by sulforhodamine B assay; type: functional; conditions: BXPC-3, 48 h
Procedure, shortened: (§1)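 NCI sulforhodamine B assay. Cells were seeded in 5% FBS/RPMI-1640 and incubated 24 h. Serial compound dilutions were then added for 48 h. Cells were fixed with trichloroacetic acid, stained with SRB and read by microplate reader. GI50 is the concentration giving 50% reduction in net protein increase, calculated from optical density data.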

[3] = tested on: MCF7; assay: Growth inhibition of human MCF7 cells after 48 hrs by sulforhodamine B assay; type: functional; conditions: MCF7, 48 h; procedure, shortened: as §1
[4] = tested on: SF-268; assay: Growth inhibition of human SF268 cells after 48 hrs by sulforhodamine B assay; type: functional; conditions: SF-268, 48 h; procedure, shortened: as §1
[5] = tested on: NCI-H460; assay: Growth inhibition of human NCI-H460 cells after 48 hrs by sulforhodamine B assay; type: functional; conditions: NCI-H460, 48 h; procedure, shortened: as §1
[6] = tested on: KM-20L2; assay: Growth inhibition of human KM20L2 cells after 48 hrs by sulforhodamine B assay; type: functional; conditions: KM-20L2, 48 h; procedure, shortened: as §1
[7] = tested on: DU-145; assay: Growth inhibition of human DU145 cells after 48 hrs by sulforhodamine B assay; type: functional; conditions: DU-145, 48 h; procedure, shortened: as §1
[8] = Growth inhibition of human KAT4 cells after 48 hrs by sulforhodamine B assay; type: functional; conditions: KAT-4, 48 h
[9] = tested on: SW-1736; assay: Growth inhibition of human SW1736 cells after 48 hrs by sulforhodamine B assay; type: functional; conditions: SW-1736, 48 h
[10] = tested on: HUVEC; assay: Antiangiogenic activity in HUVEC assessed as cell growth inhibition after 48 hrs by sulforhodamine B assay; type: functional, cell-based; conditions: Homo sapiens
Procedure, shortened: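 HUVECs were grown in EGM-2 medium and tested with the standard SRB growth assay following NCI Developmental Therapeutics Program Matrigel antiangiogenesis protocols. IC50 (concentration causing 50% inhibition) was calculated from plotted data.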

[11] = tested on: HUVEC; assay: Antiangiogenic activity in HUVEC assessed as reduction of cord length at 0.01 ug/ml after 24 hrs by matrigel assay relative to control; type: functional
Procedure, shortened: (§2)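 Commercial HUVECs grown in EGM-2 were seeded at 2 × 10⁵ cells/mL onto Matrigel, which had been polymerized 15 min at rt and then 30 min at 37 °C, per NCI DTP protocol. Compound was added and cells were incubated 24 h, then imaged by inverted microscopy. Cord length and junction number were scored against untreated control on a scale from − (none) to +++ (same as control), with ++ = 50% of control.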

[12] = tested on: HUVEC; assay: Antiangiogenic activity in HUVEC assessed as reduction of cord length at 0.001 ug/ml after 24 hrs by matrigel assay relative to control; type: functional; conditions: Homo sapiens; procedure, shortened: as §2
[13] = tested on: HUVEC; assay: Antiangiogenic activity in HUVEC assessed as reduction of cord length at 0.0001 ug/ml after 24 hrs by matrigel assay relative to control; type: functional; conditions: Homo sapiens
Procedure, shortened: (§3)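 Matrigel was polymerised in wells (15 min rt, then 30 min 37 °C). HUVECs (2 × 10⁵ cells/mL) were added with compound and incubated 24 h, then imaged by inverted microscope. Cord length and junction number were scored semi-quantitatively versus untreated control (− none to +++ same as control).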

[14] = tested on: HUVEC; assay: Antiangiogenic activity in HUVEC assessed as reduction of number of junctions at 0.01 ug/ml after 24 hrs by matrigel assay relative to control; type: functional; procedure, shortened: as §2
[15] = tested on: HUVEC; assay: Antiangiogenic activity in HUVEC assessed as reduction of number of junctions at 0.001 ug/ml after 24 hrs by matrigel assay relative to control; type: functional; conditions: Homo sapiens; procedure, shortened: as §2
[16] = tested on: HUVEC; assay: Antiangiogenic activity in HUVEC assessed as reduction of number of junctions at 0.0001 ug/ml after 24 hrs by matrigel assay relative to control; type: functional; conditions: Homo sapiens; procedure, shortened: as §3
[17] = tested on: HUVEC; assay: Antiangiogenic activity in HUVEC assessed as cell growth at 0.01 ug/ml after 24 hrs by sulforhodamine B assay relative to control; type: functional, Homo sapiens
[18] = tested on: HUVEC; assay: Antiangiogenic activity in HUVEC assessed as cell growth at 0.001 ug/ml after 24 hrs by sulforhodamine B assay relative to control; type: functional, Homo sapiens
[19] = tested on: HUVEC; assay: Antiangiogenic activity in HUVEC assessed as cell growth at 0.0001 ug/ml after 24 hrs by sulforhodamine B assay relative to control; type: functional, Homo sapiens; conditions: Homo sapiens, HUVEC, 24 h; read-out: Activity
[20] = tested on: HUVEC; assay: Antiangiogenic activity in HUVEC assessed as cell growth at 0.00001 ug/ml after 24 hrs by sulforhodamine B assay relative to control; type: functional; conditions: Homo sapiens, read-out: Activity
[21] = Inhibition of purified tubulin assembly after 20 mins
Procedure, shortened: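 Purified tubulin at 10 μM in 0.8 M monosodium glutamate (pH 6.6), 0.4 mM GTP and 4% (v/v) DMSO, with varying compound concentrations. Extent of assembly was measured after 20 min at 30 °C.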

[22] = Displacement of [3H]colchicine from tubulin at 1 uM after 10 mins
Procedure, shortened: (§4)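 [³H]colchicine binding: 1.0 μM tubulin with 5.0 μM [³H]colchicine and compound, incubated 10 min at 37 °C. The tubulin–colchicine complex was separated from unbound label by retention on DEAE-cellulose filters. Result is inhibition of radiolabel binding.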

[23] = Displacement of [3H]colchicine from tubulin at 10 uM after 10 mins; procedure, shortened: as §4
[24] = tested on: Micrococcus luteus; assay: Antibacterial activity against Micrococcus luteus Presque Isle 456 by broth microdilution method; type: functional
Procedure, shortened: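 Broth microdilution per NCCLS bacterial (M7-A5) and yeast standards. Compounds were reconstituted in sterile DMSO and diluted in the appropriate medium just before testing. MIC is the lowest concentration giving complete inhibition of visible growth (optically clear). Assays were repeated on separate days.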

[25] = tested on: Micrococcus luteus; assay: Antibacterial activity against Micrococcus luteus assessed per disc; type: functional
[26] = tested on: Neisseria gonorrhoeae; assay: Antibacterial activity against Neisseria gonorrhoeae assessed per disc; type: functional
[27] = Displacement of [3H]colchicine from tubulin at 5 uM after 10 mins
Procedure, shortened: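 Purified tubulin 1.0 μM incubated with 5.0 μM [³H]colchicine and test compound for 10 min at 37 °C. Tubulin–colchicine complex retained on DEAE-cellulose filters to separate it from unbound label. Read-out is the percent inhibition of radiolabel binding.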

[28] = Solubility of the compound in water; type: physicochemical; conditions: buffer
Procedure, shortened: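 Solubility expressed as amount dissolving in 1 mL H₂O at 25 °C.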

[29] = tested on: HUVEC; assay: Antiangiogenic activity in HUVEC assessed as cell growth at 0.1 ug/ml after 24 hrs by sulforhodamine B assay relative to control; type: functional, Homo sapiens
[30] = tested on: HUVEC; assay: Antiangiogenic activity in HUVEC assessed as cell growth at 1 ug/ml after 24 hrs by sulforhodamine B assay relative to control; type: functional; conditions: Homo sapiens, read-out: Activity
[31] = tested on: Neisseria gonorrhoeae; assay: Antibacterial activity against Neisseria gonorrhoeae ATCC 49226 by broth microdilution method; type: functional
Procedure, shortened: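 Broth microdilution followed NCCLS standard methods. Compounds were reconstituted in sterile DMSO and diluted in the appropriate medium immediately before testing. MIC was taken as the lowest concentration giving no visible growth (optically clear). Assays were repeated on separate days.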

[32] = tested on: HUVEC; assay: Antiangiogenic activity in HUVEC assessed as reduction of cord length at 0.1 ug/ml after 24 hrs by matrigel assay relative to control; type: functional, cell-based; conditions: Homo sapiens; procedure, shortened: as §2
[33] = tested on: HUVEC; assay: Antiangiogenic activity in HUVEC assessed as reduction of cord length at 1 ug/ml after 24 hrs by matrigel assay relative to control; type: functional, cell-based; conditions: Homo sapiens; procedure, shortened: as §2
[34] = tested on: HUVEC; assay: Antiangiogenic activity in HUVEC assessed as reduction of number of junctions at 0.1 ug/ml after 24 hrs by matrigel assay relative to control; type: functional, cell-based; conditions: Homo sapiens; procedure, shortened: as §2
[35] = tested on: HUVEC; assay: Antiangiogenic activity in HUVEC assessed as reduction of number of junctions at 1 ug/ml after 24 hrs by matrigel assay relative to control; type: functional, cell-based; conditions: Homo sapiens; procedure, shortened: as §2
[36] = Homo sapiens, HUVEC, 24 h, read-out: Activity

| Compound | EC50 [1] [µg/mL] | GI50 [2] [µg/mL] | GI50 [3] [µg/mL] | GI50 [4] [µg/mL] | GI50 [5] [µg/mL] | GI50 [6] [µg/mL] | GI50 [7] [µg/mL] | IC50 [10] [µg/mL] | Activity [12] | Activity [15] | IC50 [21] [nM] | inhibition [22] [%] | also measured |
| --- | --- | --- | --- | --- | --- | --- | --- | --- | --- | --- | --- | --- | --- |
| COc1ccc(/C=C\c2cc(I)c(OC)c(I)c2)cc1O | 0.0028 (≈ 5.51 nM) | 0.038 (≈ 74.8 nM) | 0.0027 (≈ 5.31 nM) | 0.0036 (≈ 7.09 nM) | 0.0034 (≈ 6.69 nM) | 0.15 (≈ 295 nM) | 0.0021 (≈ 4.13 nM) | 0.00028 (≈ 0.551 nM) | Active | Active | 1500 | 95 | GI50 [8]: 0.039 µg/mL (≈ 76.8 nM); GI50 [9]: 1.2 µg/mL (≈ 2360 nM); Activity ([11]; Homo sapiens): Active; Activity [13]: inactive; Activity ([14]; Homo sapiens): Active; Activity [16]: inactive; growth at 0.01 µg/mL [17, 36]: 4%; growth at 0.001 µg/mL [18, 36]: 8%; growth at 0.0001 µg/mL [19]: 84%; growth at 10 pg/mL [20]: 87%; inhibition [23]: 100%; MIC [24]: 4 µg/mL (≈ 7870 nM) |
| COc1ccc(/C=C\c2cc(OC)c(OC)c(OC)c2)cc1O [COMBRETASTATIN A4] | 0.0003 (≈ 0.948 nM) | 0.39 (≈ 1230 nM) | – | < 0.001 | 0.0006 (≈ 1.9 nM) | 0.061 (≈ 193 nM) | 0.0008 (≈ 2.53 nM) | – | – | – | – | 81 | MIC [25]: 25 µg; MIC [26]: 25 µg; inhibition [27]: 95% |
| COc1ccc(/C=C\c2cc(I)c(OC)c(I)c2)cc1OP(=O)([O-])[O-].[Na+].[Na+] | 0.03 | > 1 | 0.066 | – | 0.327 | > 1 | 0.242 | 0.051 | – | – | > 40000 | – | solubility [28]: 2000 µg/mL; Activity [11]: 75%; Activity [14]: 75%; Activity [17]: >100%; Activity [18]: >100%; Activity [29]: -2%; growth at 1 µg/mL [30]: -7%; MIC [31]: 32 µg/mL |
| COc1ccc(/C=C\c2cc(I)c(OC)c(I)c2)cc1OP(=O)(O)O | – | – | – | – | – | – | – | – | inactive | inactive | – | – | Activity [32]: Active; Activity [33]: Active; Activity [34]: Active; Activity [35]: Active |

Reference: ChEMBL document CHEMBL2021780, “Antineoplastic agents. 548. Synthesis of iodo- and diiodocombstatin phosphate prodrugs” (J Nat Prod, 2012)
